# Compound activity: PubChem BioAssay, several laboratories
# The entries come from a sample that favours hits as a whole.
# L major viab: Leishmania major promastigote growth inhibition, primary screen | actives 9% (n = 200,000) | Leishmania major promastigotes, resazurin fluorescence viability | inhibition, % at 10 µM; in the data active means inhibition above about 50%;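 further: promastigotes grown with compound for 44 hours at 28 °C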
# UPR XBP1 act: activators of adaptive XBP1 UPR arm, primary screen, cell-based, CHO-XBP1 luciferase reporter, luminescence, uHTS | actives 0.33% (n = 330,000) | IRE1-XBP1 UPR activation; percent of tunicamycin response, DMSO as zero | activation, % at 20 µM;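 active means versus positive control, 20 µM dose yields 30% or more activation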;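 further: 100% = tunicamycin at 10 µg/mL and 0% = DMSO only wells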
#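 Signal: luciferase luminescence; Assay system: CHO-XBP1 luciferase reporter cells; Amount: one thousand reporter cells per well; Dosing: 20 µM single concentration, DMSO 1%; Benchmarks: high control tunicamycin 10 µg/mL final, low control DMSO vehicle only; Schedule: 6 h compound exposure at 37 °C, 5% CO2; Evaluation: percent activation relative to tunicamycin reference.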
# CHOP inh: inhibitors of CHOP promoter induction, primary screen, cell-based, unfolded protein response, luciferase reporter; actives 3.8% (n = 220,000); inhibition, % at 10 µM; CHO-K1 CHOP-promoter luciferase, tunicamycin-induced, 15-18 h; AID 2732, 2010;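 active means compounds that reduced the stress-induced luciferase reporter signal by more than about 70% of percent inhibition, limit read from the data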;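 further: 0% = tunicamycin plus vehicle and 100% = wells without tunicamycin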
# T cruzi repl: inhibitors of intracellular T. cruzi growth, primary screen, luminescence, NIH3T3 host cells | AID 1885, 2009 | inhibition, % (test concentration not listed) | actives 1.4% (n = 300,000) | T. cruzi beta-gal in NIH3T3, 90 h;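 active means mean inhibition across valid replicates above about 55%, limit read from the data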;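 further: signal also drops with host cell toxicity which is not excluded here; 0% = plate median of DMSO wells and 100% = zero luminescence signal; higher percent means less beta-gal luminescence so fewer parasites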
#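 Assay system: NIH/3T3 fibroblasts plus reporter T. cruzi. Amount: NIH/3T3 cells, 5,000 per well. Buffer or medium: DMEM, 2% fetal bovine serum. Doses: compound pinned at 50 nL/well, DMSO. Schedule: ≥90 h infection period, 3 h prior cell attachment. Signal: luminescent β-galactosidase signal after 60 min lysis. Read-out: parasite load inhibition, %.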
# Dynein transport: inhibitors of GR-EGFP nuclear translocation, primary screen, dynein cargo transport inhibitor project, imaging, high-content, 3617.4 mouse cells | test concentration mostly 20 µM; stimulated with dexamethasone, 1 µM; active compounds read low | z-score, hits read low | actives 0.47% (n = 220,000) | AID 1381, 2008;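 active means plate z-score of nuclear minus cytoplasmic receptor signal below a set negative limit, without overly bright fluorescence or cell loss, cut at about -3.5 in these data, passing the limit was not always enough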;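 further: z-score of nuclear minus cytoplasmic ring GR-EGFP intensity difference per well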
#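 Buffer or medium: tet-free, stripped-serum medium; Also added: dexamethasone, 1.0 µM final; Technique: high-content fluorescence imaging after fixation; Times: 48 h induction, 1 h compound, 30 min dex at 37 °C; Read-out: per-cell GR-EGFP intensity, nucleus versus surrounding cytoplasmic ring, well-averaged.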
# UPR CHOP act: activators of apoptotic CHOP UPR arm, primary screen, cell-based, CHO-CHOP luciferase reporter, luminescence, uHTS; UPR activation; percent of tunicamycin response over DMSO baseline; activation, % at 10 µM; actives 0.34% (n = 330,000);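 active means at 10 µM dose, activation of 40% or more, normalized to positive control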;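 further: 100% = tunicamycin at 10 µg/mL and 0% = DMSO alone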
#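 System: CHO-CHOP luciferase reporter cell line | Buffer or medium: F12 medium containing 10% fetal bovine serum | Doses: One dose, 10 µM in 0.5% DMSO | Times: 6 h compound exposure at 37 °C after overnight seeding | Signal: Luciferase luminescence | Read-out: % activation vs tunicamycin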
# * hit, by the source's call; / = no result given.
SMILES,L major viab,UPR XBP1 act,CHOP inh,T cruzi repl,Dynein transport,UPR CHOP act
CCOC(=O)N1CCC(N2C(=O)c3ccccc3C2Nc2cc(C)cc(C)c2)CC1 (stereo not drawn),/,-2,17,-2,-1.3,0
CCc1ccc(-c2nc(CN3CCCC(C(=O)NCCc4ccc(OC)c(OC)c4)C3)c(C)o2)cc1 (stereo not drawn),83*,2,48,59*,-0.44,6
CCN(CC)S(=O)(=O)c1ccc(C(=O)OCC(=O)Nc2ccc(-c3nc4ccc(C)cc4s3)cc2)cc1,58*,-5,40,1,-0.48,-4
CCOC(=O)c1c(C)n(CC(O)CN(C)C)c2cc(Br)c(OC)cc12 (stereo not drawn),22,1,0,79*,-0.55,-2
O=C(c1cccc(F)c1)N1CCC(N2CCCCCC2)CC1,87*,-1,1,24,0.21,2
CCOc1ccc2c(c1)ncn2Cc1ccccc1,13,2,6,16,1.1,2
CCOCCCNc1c2c(nc3cc(-c4ccc(F)cc4)nn13)CCC2,5,-1,-3,7,-1.3,3
CCCCNC(=O)Oc1cc(CCl)on1,2,-1,10,-31,0.89,2
COc1ccc(CC2(CO)CCN(Cc3ccncc3)CC2)cc1,89*,4,2,11,-0.0012,1
Cc1ccc(-c2nc(NCc3cccnc3)c3ccccc3n2)cc1,83*,2,31,40,-0.00071,2
COc1ccc(N2C(=O)C(Cl)=C(Nc3ccccc3O)C2=O)cc1,98*,9,-4,2,-0.7,4
CC(NC(=O)c1cccs1)c1ccc(Br)cc1 (stereo not drawn),/,-4,/,9,/,-2
O=C(COc1ccccc1)NC(=S)Nc1cccc(NC(=O)c2ccccc2Cl)c1,-7,0,8,-13,-0.86,0
CCc1ccc2[nH]c(=O)c(C(c3nnnn3Cc3ccccc3)N3CCOCC3)cc2c1 (stereo not drawn),96*,0,0,2,0.49,-2
COc1ccc(CCN2C(=S)N(C)C(=O)C2CC(=O)Nc2ccc(OC)cc2)cc1 (stereo not drawn),12,-2,27,3,0.25,0
O=C1NC(=Nc2cccc(O)c2)S/C1=C\c1cccc([N+](=O)[O-])c1,/,19,/,-5,/,6
S=C(NC12CC3CC(CC(C3)C1)C2)N1CCCC1,53*,0,5,-10,-0.23,-1
NC(=S)NN=C1c2ccccc2-c2ccccc21,/,6,/,26,/,19
O=C(NCc1ccccn1)c1cccc(S(=O)(=O)NCc2ccccc2)c1,/,-5,/,0,/,-3
Cc1cc2c(N=O)c(NO)ccc2[nH]1,83*,9,/,31,0.15,28
COCCCNc1nc2c(c(=O)n(Cc3ccc(F)cc3)c(=O)n2C)n1C,/,-1,/,-11,/,-2
CCOC(=O)C1CCCN(C(=O)CN2C(=O)c3ccccc3C2=O)C1 (stereo not drawn),-2,-1,12,-2,-0.16,-1
CCCSc1nc2c(c(=O)[nH]c(=O)n2C)n1Cc1ccc(C)cc1,4,3,81*,6,0.058,-1
CC(C)n1c(NCCc2ccccc2)nc2c1c(=O)n(C)c(=O)n2C,0,8,75*,3,-0.98,3
O=C(N/N=C/c1ccc(Br)s1)c1cccc([N+](=O)[O-])c1,19,0,28,-13,-0.62,2
SMILES,L major viab,UPR XBP1 act,CHOP inh,T cruzi repl,Dynein transport,UPR CHOP act
N#C/C(=C\c1cccc(Oc2ccccc2)c1)C(=O)N1CCOCC1,0,1,13,-20,-0.89,0
CCn1nc(C)c(CN2CCC(n3nccc3NC(=O)c3ccc4c(c3)OCO4)CC2)c1C,/,-3,/,0,/,0
CCOc1cc(/C=N/NC(=O)c2ccc(CN3CCOCC3)cc2)ccc1OCc1ccccc1,98*,1,59,14,-0.3,5
COC(=O)c1cc2c(ccn2-c2ccc(F)cc2)n1Cc1ccc(OC)cc1,99*,1,6,8,0.48,2
Cc1cc(C)nc(NC(=O)c2ccc3c(c2)OCO3)c1,7,3,8,-8,-0.21,5
CCCCCOC(=O)CCN1C(=O)/C(=C2\SC(=S)N(CCC(=O)OCCCCC)C2=O)SC1=S,/,-1,-13,2,0.88,1
CCCCn1c(-c2csc3c2CCCC3)n[nH]c1=S,-4,2,12,-1,-0.94,0
CCOC(=O)c1[nH]c(C=O)c(C(=O)OCC)c1C,88*,8,-1,0,-0.29,1
COc1ccc2cc3c(N)nn(C(=O)Cc4ccc(Cl)cc4)c3nc2c1,-3,-2,83*,2,2.3,1
Cc1ccc(-c2nc3ccccc3o2)cc1NC(=O)Cc1cccs1,-1,0,80*,-4,-0.34,0
COc1ccc(/C=N/N=C2\CC3CCC2(C)C3(C)C)cc1O (stereo not drawn),-3,2,24,4,-0.84,2
CC1=NN(C(=O)c2ccccc2F)C(O)(c2ccc(Cl)cc2)C1 (stereo not drawn),/,-2,/,-6,/,1
N#Cc1ccccc1OCC(=O)NC(=O)NCc1ccccc1,28,-5,-2,-5,0.045,0
COc1ccc(CN=C2NN=C(c3cccc(OC)c3)CS2)cc1,87*,-1,-2,-4,-0.28,2
Cc1ccc(NCc2nc3ccccc3n2C)cc1,5,-1,-46,-28,0.15,16
c1ccc(-n2ncc3c(NCCN4CCOCC4)ncnc32)cc1,34,3,14,-2,-0.1,4
Cc1nn(C2CCS(=O)(=O)C2)c(Cl)c1/C=C/C(=O)OCC(=O)Nc1ccccc1OC(F)F (stereo not drawn),51*,-1,-7,10,-0.64,-1
Cc1ccc(-n2[nH]c(C)c(C=Nc3ccc4[nH]c(=O)[nH]c4c3)c2=O)cc1C,1,-1,81*,3,0.8,2
